Where two headings read alike, the source gives them in different places.
Tests used:
[1] = test system: chorea associated with Huntington's disease; conditions: cited from earlier work
[2] = Study AUS-SD-809-CTP-07 part 2: single and repeated; assay type: in vivo, human; conditions: for α-HTBZ Cmin / (α+β)-HTBZ Cmin / β-HTBZ Cmin: steady state, mean (CV%); for α-HTBZ Cmin: 0-12 h; for Linear regression model slope (zero intercept) / Power regression model α (parameter = α × dose^β) / Power regression model β (exponent of dose): deutetrabenazine fed
Procedure, shortened: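 Two groups of 12 healthy subjects over 20 days; the second group dosed ≥7 days after the first. Test compound given at 7.5, 15 and 22.5 mg after a standard meal; non-deuterated reference 25 mg fasted. Single doses on days 1 and 4, ≥72 h apart, with full plasma profiles. Dosing every 12 h from day 7 for 3.5 days, with predose troughs used to confirm steady state. Cmin taken as the minimum over 0–12 h. Power (parameter = α × dose^β) and zero-intercept linear regressions fitted to single-dose AUCinf, steady-state AUC0-12 and Cmax.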

[3] = assay type: in vivo, human
Procedure, shortened: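 Healthy subjects given 18 mg test compound after a standard meal or after a high-fat meal. For the dose-proportionality arms, doses of 6, 12, 18 and 24 mg were given with a standard meal and compared as dose-normalised parameters. Plasma dihydro metabolites analysed by non-compartmental Cmax, AUC0-t and AUCinf. ANOVA on ln values; geometric mean ratios with 90% CI, back-transformed.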

[4] = Safety assessments, study AUS-SD-809-CTP-07; assay type: in vivo, human; conditions: for Serious AEs: healthy volunteers; for Laboratory parameters, vital signs and physical examination: single or multiple doses
Procedure, shortened: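 Healthy subjects, single 15 mg dose in part 1 and single or repeated 7.5–22.5 mg doses in part 2. Adverse-event monitoring, physical examination, vital signs, standard 12-lead ECG, PHQ-9, C-SSRS and laboratory tests repeated throughout, including 72 h after each dose in part 1. For preliminary QTc assessment, triplicate digital 12-lead ECGs recorded on part 2 dosing days 1 and 4.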

[5] = assay type: in vivo, human; conditions: for Total (α+β)-HTBZ AUC0-t / Total (α+β)-HTBZ AUCinf / Total (α+β)-HTBZ Cmax / Total (α+β)-HTBZ T1/2 / α-HTBZ AUC0-t / α-HTBZ AUCinf / α-HTBZ Cmax / β-HTBZ AUC0-t / β-HTBZ AUCinf / β-HTBZ Cmax / β-HTBZ T1/2 / Total (α+β)-HTBZ Tmax / α-HTBZ Tmax / β-HTBZ Tmax: deutetrabenazine 15 mg single dose; for Total (α+β)-HTBZ AUC0-t / Total (α+β)-HTBZ AUCinf / Total (α+β)-HTBZ Cmax / Total (α+β)-HTBZ T1/2 / α-HTBZ AUC0-t / α-HTBZ AUCinf / α-HTBZ Cmax / β-HTBZ AUC0-t / β-HTBZ AUCinf / β-HTBZ Cmax / β-HTBZ T1/2: mean (CV%); for Total (α+β)-HTBZ Tmax / α-HTBZ Tmax / β-HTBZ Tmax: median (range); for Plasma concentrations of the parent compound: single administration of 15 mg deutetrabenazine or 25 mg tetrabenazine tablets, LLOQ 0.100 ng/mL
Procedure, shortened: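 Randomised crossover in 25 healthy subjects, five periods over 17 days, all in clinic. Single oral dose: 15 mg of each of two test-compound tablet formulations, fed or fasted, or 25 mg non-deuterated reference fasted. Fasted means an overnight fast of ≥10 h; fed means an FDA-definition high-fat (50% calories), 800–1000 calorie meal. Plasma dihydro metabolites sampled predose and over 72 h; values below LLOQ set to LLOQ where flanked by measurable ones. Non-compartmental AUC and Cmax; ANOVA on ln values (subject, period, treatment); back-transformed geometric mean ratios with 90% CI.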

tardive dyskinesia = conditions: cited from earlier work
[6] = test system: chorea in patients with HD; conditions: 12 weeks; cited from earlier work
VMAT2 = conditions: cited from earlier work
[7] = deutetrabenazine 7.5 mg twice daily fed
[8] = deutetrabenazine 15 mg twice daily fed
[9] = deutetrabenazine 22.5 mg twice daily fed
[10] = total (α+β)-HTBZ AUC0-12 (steady state)
[11] = total (α+β)-HTBZ AUCinf (single dose)
[12] = deutetrabenazine 18 mg high-fat/high-calorie meal versus standard meal
[13] = deutetrabenazine 18 mg, high-fat/high-calorie meal
[14] = deutetrabenazine 18 mg, standard meal
[15] = LS geometric mean ratio deutetrabenazine 15 mg fed / tetrabenazine 25 mg fasted
[16] = deutetrabenazine 15 mg high-fat/high-calorie meal versus fasted
[17] = deutetrabenazine 15 mg, high-fat/high-calorie meal

Compound: [2H]C([2H])([2H])Oc1cc2c(cc1OC([2H])([2H])[2H])C1CC(=O)C(CC(C)C)CN1CC2 (stereo not shown) [Deutetrabenazine]
- Mean difference in total maximal chorea score compared with placebo treatment [1]: −2.5 unit
- Mean Unified Huntington's Disease Rating Scale total maximal chorea score ([1]; weeks 9-12, twice a day, baseline 12.1): 7.7
- α-HTBZ Cmin [2, 7]: 7.2 (41) ng/mL
- (α+β)-HTBZ Cmin [2, 7]: 10.1 (48) ng/mL
- β-HTBZ Cmin [2, 7]: 2.8 (71) ng/mL
- α-HTBZ Cmin [2, 8]: 15.6 (37) ng/mL
- (α+β)-HTBZ Cmin [2, 8]: 21.1 (41) ng/mL
- β-HTBZ Cmin [2, 8]: 5.5 (54) ng/mL
- α-HTBZ Cmin [2, 9]: 26.3 (40) ng/mL
- (α+β)-HTBZ Cmin [2, 9]: 39.5 (59) ng/mL
- β-HTBZ Cmin [2, 9]: 13.1 (102) ng/mL
- Exposure to β-HTBZ relative to α-HTBZ ([2]; single-dose and repeated deutetrabenazine administration): approximately one‐third
- Linear regression model slope (zero intercept) [2, 10]: 32.4
- Power regression model α (parameter = α × dose^β) [2, 10]: 17.8
- Power regression model β (exponent of dose) [2, 10]: 1.2
- Linear regression model slope (zero intercept) [2, 11]: 26.9
- Power regression model α (parameter = α × dose^β) [2, 11]: 17.0
- Power regression model β (exponent of dose) [2, 11]: 1.1
- Total (α+β)-HTBZ AUC0-t % ratio [3, 12]: 107.0%
- Total (α+β)-HTBZ AUCinf % ratio [3, 12]: 106.4%
- Total (α+β)-HTBZ Cmax % ratio [3, 12]: 104.2%
- Total (α+β)-HTBZ T1/2 % ratio [3, 12]: 101.8%
- Total (α+β)-HTBZ AUC0-t, LS mean [3, 13]: 408 ng·h/mL
- Total (α+β)-HTBZ AUCinf, LS mean [3, 13]: 419 ng·h/mL
- Total (α+β)-HTBZ Cmax, LS mean [3, 13]: 48.4 ng/mL
- Total (α+β)-HTBZ AUC0-t, LS mean [3, 14]: 382 ng·h/mL
- Total (α+β)-HTBZ AUCinf, LS mean [3, 14]: 394 ng·h/mL
- Total (α+β)-HTBZ Cmax, LS mean [3, 14]: 46.5 ng/mL
- Total (α+β)-HTBZ T1/2, LS mean [3, 14]: 9.7 h
- Serious AEs [4]: No serious AEs
- Most frequent AEs reported as possibly drug related ([4]; in vivo): Somnolence and headache
- Subjects with change from predose in QTc of >30 milliseconds ([4]; in vivo): No subject
- Subjects with postdose QTc > 450 milliseconds ([4]; in vivo): No subject
- Tolerability ([4]; single 15 mg (part 1) and single/repeated 7.5-22.5 mg (part 2)): well tolerated
- Laboratory parameters, vital signs and physical examination [4]: no clinically significant abnormalities
- Total (α+β)-HTBZ AUC0-t % ratio (90%CI) [5, 15]: 126.6 (115.8‐138.4) %
- Total (α+β)-HTBZ AUCinf % ratio (90%CI) [5, 15]: 127.7 (116.7‐139.6) %
- Total (α+β)-HTBZ Cmax % ratio (90%CI) [5, 15]: 51.4 (46.0‐57.4) %
- α-HTBZ AUCinf % ratio (90%CI) [5, 15]: 129.7 (118.1‐142.5) %
- α-HTBZ Cmax % ratio (90%CI) [5, 15]: 49.3 (44.5‐54.7) %
- β-HTBZ AUC0-t % ratio (90%CI) [5, 15]: 117.0 (104.5‐131.1) %
- β-HTBZ AUCinf % ratio (90%CI) [5, 15]: 119.9 (105.5‐136.2) %
- β-HTBZ Cmax % ratio (90%CI) [5, 15]: 55.3 (47.7‐64.2) %
- Increase of AUCinf of (α+β)-HTBZ with food ([5]; deutetrabenazine 15 mg high-fat meal vs fasted): about 11%
- Total (α+β)-HTBZ AUC0-t % ratio [5, 16]: 111.5%
- Total (α+β)-HTBZ AUCinf % ratio [5, 16]: 110.6%
- Total (α+β)-HTBZ Cmax % ratio [5, 16]: 149.7%
- Total (α+β)-HTBZ T1/2 % ratio [5, 16]: 75.3%
- Total (α+β)-HTBZ AUC0-t ([5]; fasted): 263 (45) ng·h/mL
- Total (α+β)-HTBZ AUCinf ([5]; fasted): 273 (45) ng·h/mL
- Total (α+β)-HTBZ Cmax ([5]; fasted): 22.5 (36) ng/mL
- Total (α+β)-HTBZ T1/2 ([5]; fasted): 9.4 (25) h
- α-HTBZ AUC0-t ([5]; fasted): 185 (25) ng·h/mL
- α-HTBZ AUCinf ([5]; fasted): 196 (24) ng·h/mL
- α-HTBZ Cmax ([5]; fasted): 14.2(34) ng/mL
- β-HTBZ AUC0-t ([5]; fasted): 74.2 (108) ng·h/mL
- β-HTBZ AUCinf ([5]; fasted): 81.4 (105) ng·h/mL
- β-HTBZ Cmax ([5]; fasted): 8.43 (48) ng/mL
- β-HTBZ T1/2 ([5]; fasted): 6.6 (56) h
- Total (α+β)-HTBZ Tmax ([5]; fasted): 2.3 (1.0‐8.0) h
- α-HTBZ Tmax ([5]; fasted): 2.5 (1.0‐8.0) h
- β-HTBZ Tmax ([5]; fasted): 2.5 (1.0‐8.0) h
- Total (α+β)-HTBZ AUC0-t ([5]; fed (high-fat meal)): 296 (48) ng·h/mL
- Total (α+β)-HTBZ AUCinf ([5]; fed (high-fat meal)): 305 (46) ng·h/mL
- Total (α+β)-HTBZ Cmax ([5]; fed (high-fat meal)): 33.3 (33) ng/mL
- Total (α+β)-HTBZ T1/2 ([5]; fed (high-fat meal)): 7.0 (23) h
- α-HTBZ AUC0-t ([5]; fed (high-fat meal)): 207 (30) ng·h/mL
- α-HTBZ AUCinf ([5]; fed (high-fat meal)): 217 (29) ng·h/mL
- α-HTBZ Cmax ([5]; fed (high-fat meal)): 20.8 (27) ng/mL
- β-HTBZ AUC0-t ([5]; fed (high-fat meal)): 85.6 (102) ng·h/mL
- β-HTBZ AUCinf ([5]; fed (high-fat meal)): 102 (92) ng·h/mL
- β-HTBZ Cmax ([5]; fed (high-fat meal)): 12.7 (50) ng/mL
- β-HTBZ T1/2 ([5]; fed (high-fat meal)): 4.6 (63) h
- Total (α+β)-HTBZ Tmax ([5]; fed (high-fat meal)): 6.0 (1.5‐8.0) h
- α-HTBZ Tmax ([5]; fed (high-fat meal)): 6.0 (1.0‐8.0) h
- β-HTBZ Tmax ([5]; fed (high-fat meal)): 6.0 (1.5‐8.0) h
- Total (α+β)-HTBZ AUC0-t, LS mean ([5]; deutetrabenazine 15 mg, fasted): 244.6 ng·h/mL
- Total (α+β)-HTBZ AUCinf, LS mean ([5]; deutetrabenazine 15 mg, fasted): 254.9 ng·h/mL
- Total (α+β)-HTBZ Cmax, LS mean ([5]; deutetrabenazine 15 mg, fasted): 21.2 ng/mL
- Total (α+β)-HTBZ AUC0-t, LS mean [5, 17]: 272.8 ng·h/mL
- Total (α+β)-HTBZ AUCinf, LS mean [5, 17]: 282.0 ng·h/mL
- Total (α+β)-HTBZ Cmax, LS mean [5, 17]: 31.7 ng/mL
- Total (α+β)-HTBZ T1/2, LS mean [5, 17]: 6.8 h
- Effect of food on exposure to total (α+β)-HTBZ, as measured by AUC ([5]; deutetrabenazine fed vs fasted): no effect
- Plasma concentrations of the parent compound [5]: near or at the LLOQ
- Change in the Abnormal Involuntary Movement Scale scores (tardive dyskinesia): significantly reduced TD

Compound: COc1cc2c(cc1OC)C1CC(=O)C(CC(C)C)CN1CC2 (stereo not shown) [Tetrabenazine, reference compound]
- Serious AEs [4]: One serious AE of vessel puncture‐site reaction
- Subjects with change from predose in QTc of >30 milliseconds ([4]; in vivo): No subject
- Subjects with postdose QTc > 450 milliseconds ([4]; in vivo): No subject
- Laboratory parameters, vital signs and physical examination [4]: no clinically significant abnormalities
- Plasma concentrations of the parent compound [5]: near or at the LLOQ
- Chorea severity compared with placebo-treated patients [6]: significantly reduced chorea severity

Compound: COc1cc2c(cc1OC)[C@H]1C[C@H](O)[C@H](CC(C)C)CN1CC2 [β‐HTBZ, β‐dihydrotetrabenazine]
- Inhibition of VMAT2 (VMAT2): potent inhibitors

Compound: α‐dihydrotetrabenazine [α‐HTBZ]
- Inhibition of VMAT2 (VMAT2): potent inhibitors
